Measured values taken from ChEMBL document CHEMBL1126794, “2-(Quinuclidin-3-yl)pyrido[4,3-b]indol-1-ones and isoquinolin-1-ones. Potent conformationally restricted 5-HT3 receptor antagonists” (J Med Chem, 1993).

Key:
[1] = molecular target: T1, Serotonin 3 (5-HT3) receptor (Rattus norvegicus, UniProt P35563+Q9JJ16); assay: Binding affinity against 5-hydroxytryptamine 3 (5-HT3) receptor in rat brain cortical membranes using radioligand [3H]quipazine; format: cell membranes
T1 sequence (P35563 whole entry): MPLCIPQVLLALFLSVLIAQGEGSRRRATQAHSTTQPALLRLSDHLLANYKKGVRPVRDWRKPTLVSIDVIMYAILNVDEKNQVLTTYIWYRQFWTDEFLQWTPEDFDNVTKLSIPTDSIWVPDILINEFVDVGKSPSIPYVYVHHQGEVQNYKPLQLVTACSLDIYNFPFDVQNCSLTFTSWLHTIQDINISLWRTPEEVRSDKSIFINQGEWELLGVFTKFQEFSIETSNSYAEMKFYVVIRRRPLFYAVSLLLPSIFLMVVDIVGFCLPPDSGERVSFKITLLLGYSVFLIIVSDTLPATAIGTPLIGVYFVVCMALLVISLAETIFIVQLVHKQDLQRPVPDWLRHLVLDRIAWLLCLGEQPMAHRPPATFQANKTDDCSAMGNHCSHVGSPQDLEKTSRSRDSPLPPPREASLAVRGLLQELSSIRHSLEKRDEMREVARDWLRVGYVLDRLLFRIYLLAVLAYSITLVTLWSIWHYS
T1 sequence (Q9JJ16 whole entry): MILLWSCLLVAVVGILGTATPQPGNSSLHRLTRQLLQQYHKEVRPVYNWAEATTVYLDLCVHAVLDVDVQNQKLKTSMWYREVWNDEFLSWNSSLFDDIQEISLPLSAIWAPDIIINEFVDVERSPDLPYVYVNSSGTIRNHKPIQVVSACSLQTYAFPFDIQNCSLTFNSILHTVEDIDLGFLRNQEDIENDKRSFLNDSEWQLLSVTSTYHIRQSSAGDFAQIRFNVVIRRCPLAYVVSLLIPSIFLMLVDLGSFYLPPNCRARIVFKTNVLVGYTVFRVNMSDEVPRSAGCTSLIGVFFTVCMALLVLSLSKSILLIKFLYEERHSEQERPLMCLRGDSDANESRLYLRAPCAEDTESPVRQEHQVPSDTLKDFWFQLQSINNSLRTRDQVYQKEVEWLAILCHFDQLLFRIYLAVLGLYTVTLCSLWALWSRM
Procedure, shortened: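 Rat cerebral cortex membranes, washed in 50 mM Tris pH 7.4, incubated 45 min at 25 °C in Tris-Krebs buffer pH 7.4 with 0.3–0.7 nM [3H]quipazine plus 0.1 μM paroxetine. Ten test concentrations from 1e-12 to 1e-4 M. Nonspecific binding defined with 1.0 μM racemic zacopride. Filtration, scintillation counting, IC50 by iterative fit, Ki by Cheng-Prusoff. Means of ≥3 determinations, or of two.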

[2] = tested on: Rattus norvegicus; assay: Potency to inhibit bradycardiac effect measured by Von Bezold-Jarisch assay in 8 anesthetized rats; format: functional; conditions: read-out: ID50 (the source's name)
Procedure, shortened: (§1)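 Male Sprague-Dawley rats, 250–380 g, under urethane (1.5 g/kg ip), with cannulated trachea and femoral veins; heart rate recorded by ECG. Lowest consistent bradycardic dose of 2-methyl-5-HT titrated iv, then given every 12 min. Increasing iv doses given 5 min before each challenge, with saline vehicle group.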

[3] = tested on: Rattus norvegicus; assay: Potency to inhibit bradycardiac effect measured by Von Bezold-Jarisch assay in 9 anesthetized rats; format: functional; design: ID50: unit not given here; procedure, shortened: as §1
[4] = tested on: Rattus norvegicus; assay: Potency to inhibit bradycardiac effect measured by Von Bezold-Jarisch assay in 4 anesthetized rats; format: functional; procedure, shortened: as §1

| Compound | Ki [1] [nM] | also measured |
| --- | --- | --- |
| Cn1cc(C(=O)NC2CN3CCC2CC3)c2ccccc21 (centres undefined) | 2 | – |
| CCc1cccc2c(=O)n([C@@H]3CN4CCC3CC4)ccc12.Cl | 0.2 | ED50 [2]: 0.13 µg/kg |
| COc1cc(N)c(Cl)cc1C(=O)N[C@@H]1CN2CCC1CC2 | 0.251 | – |
| Cc1cccc2c(=O)n(C3CN4CCC3CC4)cc(C)c12.Cl (centres undefined) | 1 | ED50 [2]: 0.25 µg/kg |
| Cc1ccccc1C(=O)NC1CN2CCC1CC2 (centres undefined) | 631 | – |
| COc1cccc2c(=O)n(C3CC4CCC(C3)N4C)ccc12 (centres undefined) | 2.51 | – |
| O=c1c2c3ccccc3n3c2c(cn1[C@@H]1CN2CCC1CC2)CCC3 | – | ED50 ([3]; Rattus norvegicus, read-out: ID50 (the source's name)): 0.05 µg/kg |
| O=C(NC1CN2CCC1CC2)c1c2n(c3ccccc13)CCCC2 (centres undefined) | 2.51 | – |
| COc1cccc(C(=O)N[C@@H]2CN3CCC2CC3)c1C | 398 | – |
| Cl.O=c1c2cccc3c2c(cn1[C@H]1CN2CCC1CC2)CCC3 | 7.94 | ID50 [4]: 2 pKi |
| Cc1cccc(C(=O)N[C@@H]2CN3CCC2CC3)c1C | 158 | – |
| O=c1c2ccccc2ccn1C1CN2CCC1CC2 (centres undefined) | 10 | – |
| Cl.O=c1c2cccc3c2c(cn1[C@@H]1CN2CCC1CC2)CCC3 | 0.158 | ID50 [3]: 0.1 |
| COc1cccc2c1CCN(C1CC3CCC(C1)N3C)C2=O (centres undefined) | 10 | – |
| COc1cccc2c(=O)n([C@@H]3CN4CCC3CC4)ccc12.Cl | 0.158 | ED50 [2]: 0.03 µg/kg |
| O=C1c2cccc3c2[C@H](CCC3)CN1[C@H]1CN2CCC1CC2 | 2.51 | – |
| CCc1cccc2c1CCN(C1CN3CCC1CC3)C2=O.Cl (centres undefined) | 0.2 | ED50 [2]: 0.18 µg/kg |
| O=C(N[C@@H]1CN2CCC1CC2)c1c2n(c3ccccc13)CCCCC2 | 5.01 | – |
| CN1C2CCC1CC(n1cc3c4c(cccc4c1=O)CCC3)C2 (centres undefined) | 0.794 | ED50 [2]: 0.65 µg/kg |
| O=C(N[C@@H]1CN2CCC1CC2)c1cccc2c1CCCC2 | 200 | – |
| Cc1c(C(=O)NC2CN3CCC2CC3)c2ccccc2n1C (centres undefined) | 39.8 | – |
| COc1cccc2c1CCN(C1CN3CCC1CC3)C2=O (centres undefined) | 0.2 | – |
